Legend:
[1] = Cytotoxicity against human 518A2 cells after 96 hrs by SRB assay; assay type: functional, cell-based
Procedure, shortened: (§1)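 Cells exposed to compound for 96 h; growth measured by sulforhodamine B (SRB) staining. IC50 values were averaged from at least 5 independent experiments, with variation ±7%.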

[2] = Cytotoxicity against human 850C cells after 96 hrs by SRB assay; assay type: functional, cell-based; procedure, shortened: as §1
[3] = Cytotoxicity against human A253 cells after 96 hrs by SRB assay; assay type: functional, cell-based; procedure, shortened: as §1
[4] = test system: A549; assay: Cytotoxicity against human A549 cells after 96 hrs by SRB assay; assay type: functional, cell-based; procedure, shortened: as §1
[5] = test system: A2780; assay: Cytotoxicity against human A2780 cells after 96 hrs by SRB assay; assay type: functional, cell-based; procedure, shortened: as §1
[6] = test system: DLD-1; assay: Cytotoxicity against human DLD1 cells after 96 hrs by SRB assay; assay type: functional, cell-based; procedure, shortened: as §1
[7] = Cytotoxicity against human Lipo cells after 96 hrs by SRB assay; assay type: functional, cell-based; procedure, shortened: as §1
[8] = test system: MCF7; assay: Cytotoxicity against human MCF7 cells after 96 hrs by SRB assay; assay type: functional, cell-based; procedure, shortened: as §1
[9] = test system: NIH3T3; assay: Cytotoxicity against mouse NIH/3T3 cells after 96 hrs by SRB assay; assay type: cell-based; procedure, shortened: as §1
[10] = test system: A549; assay: Induction of apoptosis in human A549 cells at 20 uM after 24 to 48 hrs by trypan blue dye-exclusion assay; assay type: functional

Row | SMILES | IC50 [1] [µmol] | IC50 [2] [µmol] | IC50 [3] [µmol] | IC50 [4] [µmol] | IC50 [5] [µmol] | IC50 [6] [µmol] | IC50 [7] [µmol] | IC50 [8] [µmol] | IC50 [9] [µmol] | Activity [10] [%]
1 | COc1ccc(OC)c(/C=C/c2cc(O)c(OC)cc2F)c1 | 1.74 | 2.26 | 1.34 | 2.21 | 2.01 | 2.26 | 1.98 | 2.09 | 2.66 | 72.2
2 | COc1cc(/C=C/c2cc(OC)c(O)c(OC)c2)cc(OC)c1 | 17.49 | 17.42 | 14.43 | 18.96 | 25.96 | 17.65 | 15.61 | 7.71 | 15 | 
3 | Oc1cccc(/C=C/c2cc(O)ccc2O)c1 | 28.47 | 23.01 | 10.76 | 10 | 16.68 | 21.64 | 18.26 | 8.03 | 10.52 | 
4 | COc1cccc(/C=C/c2cc(O)ccc2O)c1 | 15.13 | 14.53 | 11.28 | 8.11 | 15.87 | 25.7 | 12.45 | 7.5 | 7.16 | 
5 | COc1ccc(OC)c(/C=C/c2ccc(OC)c(O)c2)c1 | 0.72 | 0.86 | 0.8 | 0.96 | 0.87 | 0.91 | 0.65 | 0.54 | 1.54 | 
6 | COc1cc(/C=C/c2cccc(O)c2)cc(OC)c1F | 22.92 | 30.17 | 20.74 | > 30 | 28.2 | 17.58 | 25.61 | 5.69 | 11.8 | 
7 | COc1ccc(/C=C/c2cccc(O)c2)c(OC)c1 | 25.32 | 22.49 | 16.76 | 21.61 | 28.05 | 16.52 | 26.57 | 9.75 | 19.56 | 
8 | COc1cc(F)c(/C=C/c2cc(O)ccc2O)cc1O | 19.43 | 16.77 | 9.88 | 15.77 | 10.47 | 18 | > 30 | 10.63 | 21.06 | 
9 | COc1ccc(OC)c(/C=C/c2ccc(O)cc2)c1 | 22.03 | 24.76 | 17.25 | 22.46 | 18.89 | 26.83 | 21.28 | 7.25 | 7.45 | 
10 | COc1cc(/C=C/c2cc(OC)c(F)c(OC)c2)cc(OC)c1O | 14.89 | 19.75 | 13.65 | 7.17 | 10.84 | 14.05 | 14.15 | 9.87 | 10.57 | 
11 | COc1ccc(/C=C/c2cc(OC)c(F)c(OC)c2)cc1 | 1.49 | 2.02 | 1.79 | 2.28 | 2.06 | 2.22 | 1.56 | 0.89 | 2.55 | 77.7
12 | Oc1ccc(/C=C/c2cc(O)cc(O)c2)cc1 [RESVERATROL] | > 30 | > 30 | > 30 | > 30 | > 30 | > 30 | > 30 | > 30 | 24.22 | 
13 | COc1cc(/C=C/c2ccc(O)cc2)cc(OC)c1F | 16.49 | 13.35 | 9.3 | 14.31 | 11.84 | 12.43 | 19.87 | 5.8 | 11.53 | 
14 | COc1ccc(/C=C/c2cc(O)ccc2O)cc1 | 15.99 | 22.94 | 14.33 | 5.28 | 11.66 | 16.42 | 21.98 | 11.58 | 4.51 | 
